From ChEMBL document CHEMBL3352311, “Discovery of novel 3-benzylquinazolin-4(3H)-ones as potent vasodilative agents” (Bioorg Med Chem Lett, 2014) come the findings set out here.

Calls of active or inactive are those of the source. No cut-off for these calls is given here.

A short description of assay [1]: Vasodilative activity in isolated Sprague-Dawley rat mesenteric arterial ring assessed as reduction in KCl-induced contraction by wire myograph method relative to control. Format: functional. Conditions: Mesenteric artery. An outline of the steps: (§1)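 Isolated rat mesenteric arterial rings were precontracted with 60 mM KCl MOPS solution and then exposed to the compound. Relaxation was expressed as pEC50 and Emax (%), given as mean ± deviation. DMSO served as vehicle control and nitrendipine as reference.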

Assay [2] can be described thus: Vasodilative activity in isolated Sprague-Dawley rat mesenteric arterial ring assessed as reduction in KCl-induced contraction by wire myograph method. It counts as functional. Conditions: Mesenteric artery. The essentials: as §1
Assay [3] deals with Rattus norvegicus. Description: Antihypertensive activity in spontaneously hypertensive rat assessed as reduction in systolic blood pressure at 4 mg/kg, po measured after 1 hr. Format: functional, Artery. The essentials: (§2)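 Oral dosing in spontaneously hypertensive rats, n = 8 per group. Vehicle was NMP/PEG400/H2O 1:7:2 at 5 ml/kg, and vehicle alone served as control. DBP and SBP (mmHg) were recorded before dosing (0 h) and 1 h after. The reported value is the reduction from the 0 h reading. Doses tested ranged from 0.5 to 8.0 mg/kg, with nitrendipine 2.0 mg/kg as positive drug.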

In assay [4] the test system is Rattus norvegicus. Kind of assay: Antihypertensive activity in spontaneously hypertensive rat assessed as reduction in diastolic blood pressure at 4 mg/kg, po measured after 1 hr. It counts as functional, Artery. An outline of the steps:
as §2

The nature of assay [5]: Vasodilative activity in isolated Sprague-Dawley rat mesenteric arterial ring assessed as reduction in phenylephrine-induced contraction at 1 to 10 uM pre-incubated for 30 mins before phenylephrine addition by wire myograph method. It counts as functional. The conditions noted are these: Mesenteric artery. The essentials: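 Rat mesenteric artery segments were pretreated with compound at 10^-5 M or 10^-6 M for 30 min. Contraction induced by phenylephrine was then recorded.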

Assay [6] deals with Rattus norvegicus. Description: Antihypertensive activity in spontaneously hypertensive rat assessed as reduction in systolic blood pressure at 2 mg/kg, po measured after 1 hr. Format: functional, Artery. The essentials:
as §2

Assay [7] has as its system Rattus norvegicus. Description: Antihypertensive activity in orally dosed spontaneously hypertensive rat assessed as reduction in systolic blood pressure. Format: functional, organism-based. Conditions: Artery. The essentials: as §2
Assay [8] relates to Rattus norvegicus. Kind of assay: Antihypertensive activity in spontaneously hypertensive rat assessed as reduction in systolic blood pressure at 8 mg/kg, po measured after 1 hr. It counts as functional, Artery. An outline of the steps: as §2
In assay [9] the test system is Rattus norvegicus. Description: Antihypertensive activity in spontaneously hypertensive rat assessed as reduction in diastolic blood pressure at 8 mg/kg, po measured after 1 hr. It counts as functional, Artery. The essentials:
as §2

Assay [10] concerns Rattus norvegicus. Kind of assay: Antihypertensive activity in spontaneously hypertensive rat assessed as reduction in diastolic blood pressure at 2 mg/kg, po measured after 1 hr. Format: functional, Artery. The essentials: as §2
In assay [11] the test system is Rattus norvegicus. Description: Antihypertensive activity in spontaneously hypertensive rat assessed as reduction in diastolic blood pressure at 4 mg/kg, po measured after 2 hrs. It counts as functional, Artery. An outline of the steps:
(§3)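 Time course in spontaneously hypertensive rats given 4.0 mg/kg orally in NMP/PEG400/H2O 1:7:2 vehicle (5 ml/kg). A vehicle-only group was included. DBP and SBP were followed at successive times after dosing, and the reduction from the pre-dose blood pressure was reported.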

Assay [12] deals with Rattus norvegicus. Description: Antihypertensive activity in spontaneously hypertensive rat assessed as reduction in diastolic blood pressure at 1 mg/kg, po measured after 1 hr. It counts as functional, Artery. The essentials:
as §2

Assay [13] has as its system Rattus norvegicus. Kind of assay: Antihypertensive activity in spontaneously hypertensive rat assessed as reduction in systolic blood pressure at 0.5 mg/kg, po measured after 1 hr. Format: functional, Artery. An outline of the steps:
as §2

The test system of assay [14] is Rattus norvegicus. Kind of assay: Antihypertensive activity in spontaneously hypertensive rat assessed as reduction in diastolic blood pressure at 4 mg/kg, po measured after 8 hrs. Format: functional, Artery. The essentials: as §3
Assay [15] relates to Rattus norvegicus. Kind of assay: Antihypertensive activity in spontaneously hypertensive rat assessed as reduction in systolic blood pressure at 4 mg/kg, po measured after 0.5 hrs. It counts as functional, Artery. The essentials: as §3
Assay [16] concerns Rattus norvegicus. Description: Antihypertensive activity in spontaneously hypertensive rat assessed as reduction in diastolic blood pressure at 4 mg/kg, po measured after 6 hrs. Format: functional, Artery. An outline of the steps: as §3
Assay [17] deals with Rattus norvegicus. Description: Antihypertensive activity in spontaneously hypertensive rat assessed as reduction in diastolic blood pressure at 4 mg/kg, po measured after 4 hrs. Format: functional, Artery. An outline of the steps:
as §3

The subject of assay [18] is Rattus norvegicus. Description: Antihypertensive activity in spontaneously hypertensive rat assessed as reduction in diastolic blood pressure at 0.5 mg/kg, po measured after 1 hr. It counts as functional, Artery. An outline of the steps:
as §2

In assay [19] the test system is Rattus norvegicus. Kind of assay: Antihypertensive activity in spontaneously hypertensive rat assessed as reduction in diastolic blood pressure at 4 mg/kg, po measured after 0.5 hrs. Format: functional, Artery. The essentials:
as §3

Assay [20] concerns Rattus norvegicus. Kind of assay: Antihypertensive activity in orally dosed spontaneously hypertensive rat assessed as reduction in diastolic blood pressure. Format: functional, organism-based. The conditions noted are these: Artery. The essentials: as §2
In assay [21] the test system is Rattus norvegicus. Description: Antihypertensive activity in spontaneously hypertensive rat assessed as reduction in systolic blood pressure at 4 mg/kg, po measured after 4 hrs. It counts as functional, Artery. The essentials:
as §3

Assay [22] concerns Rattus norvegicus. Kind of assay: Antihypertensive activity in spontaneously hypertensive rat assessed as reduction in systolic blood pressure at 4 mg/kg, po measured after 2 hrs. It counts as functional, Artery. An outline of the steps: as §3
Assay [23] concerns Rattus norvegicus. Description: Antihypertensive activity in spontaneously hypertensive rat assessed as reduction in systolic blood pressure at 4 mg/kg, po measured after 6 hrs. Format: functional, Artery. The essentials: as §3
In assay [24] the test system is Rattus norvegicus. Description: Antihypertensive activity in spontaneously hypertensive rat assessed as reduction in systolic blood pressure at 4 mg/kg, po measured after 8 hrs. It counts as functional, Artery. An outline of the steps:
as §3

Assay [25] relates to Rattus norvegicus. Kind of assay: Antihypertensive activity in spontaneously hypertensive rat assessed as reduction in systolic blood pressure at 1 mg/kg, po measured after 1 hr. Format: functional, Artery. The essentials:
as §2

For orientation: Emax means the maximal effect, on the per cent scale that the assay sets. What is called EC50 is the concentration needed to bring the measured effect to its halfway point. For the compound `COc1cc2ncn(Cc3ccc(OCc4ccc(F)cc4)c(Cl)c3)c(=O)c2cc1OC`, in [1], the Emax stood at 98.9%. In addition, the EC50 in assay [2] is 10 µM.

`COc1cc2ncn(Cc3ccc(F)cc3)c(=O)c2cc1OC`: the Emax in assay [1] was found to be 97.8%. Moreover, in assay [2], the EC50 was 25.1 µM.

For `COc1cc(Cn2cnc3cc(OC)c(OC)cc3c2=O)ccc1O`, the Emax in assay [1] worked out at 87.6%. In addition, the 50% effective concentration (EC50) in assay [2] is 31.6 µM.

Turning to `COc1cc2ncn(Cc3ccc4c(c3)OCO4)c(=O)c2cc1OC`, the Emax in [1] worked out at 98.6%. In assay [2], the half-maximal effective concentration (EC50) is 7.94 µM.

Consider `COc1cc2ncn(Cc3ccccc3)c(=O)c2cc1OC`, for which the Emax in assay [1] came out at 98.2%. For the same compound, the 50% effective concentration (EC50) in assay [2] is 39.8 µM.

On to `COc1cc2ncn(Cc3ccc([N+](=O)[O-])cc3)c(=O)c2cc1OC`, for which the Emax in assay [1] turned out to be 86.2%. For the same compound, in assay [2], the concentration for a half-maximal effect (EC50) was 63.1 µM.

For `O=c1c2cc(Br)ccc2ncn1Cc1ccc(F)cc1`, in assay [1], the Emax was determined as 96.4%. In assay [2], the EC50 is 50.1 µM.

As to `COc1cc2ncn(Cc3ccc(OCc4ccccc4)c(OC)c3)c(=O)c2cc1OC`, in [1], the Emax came out at 103%. In addition, the values for the Activity in [3] and in [4] were 48 mmHg and 19 mmHg, respectively. The EC50 in assay [2] was 0.398 µM. The result in assay [5] was Active.

Consider `COc1cc2ncn(Cc3ccc(OCc4cccnc4)c(OC)c3)c(=O)c2cc1OC`, for which the Emax in [1] amounted to 98.4%. For the same compound, the EC50 in [2] was 0.631 µM.

For `COc1cc2ncn(Cc3ccc(OCc4ccc(F)cc4)c(OC)c3)c(=O)c2cc1OC`, the Activity in assay [6] was 41 mmHg; in [7], “Dose-dependent effect”; in [8] it was 64 mmHg; in assay [9], 43 mmHg; in assay [10] it was 18 mmHg; in assay [11] it was 23 mmHg. Moreover, the Activity in [12] stood at 15 mmHg; in [13] it was 12 mmHg; in assay [3], 60 mmHg; in [14], 0 mmHg; in assay [15], 46 mmHg; in assay [16], 10 mmHg. Besides, the Activity is 17 mmHg in assay [17]; 9 mmHg in assay [18]; 20 mmHg in assay [19]; “Dose-dependent effect” in [20]; 36 mmHg in assay [21]; 42 mmHg in [22]. For the same compound, the Activity in assay [23] is 21 mmHg; in [24], 2 mmHg; in assay [4], 34 mmHg; in [25], 28 mmHg. For the same compound, the Emax in [1] was 103%. For the same compound, the EC50 in assay [2] is 0.251 µM. In addition, the outcome in [5] was Active.

On to `COc1ccc(Cn2cnc3cc4c(cc3c2=O)OCO4)cc1`, for which the Emax in assay [1] was 101%. Moreover, in assay [2], the concentration for a half-maximal effect (EC50) was 20 µM.

For `COc1cc2ncn(Cc3ccc(OCc4ccc(F)cc4)cc3)c(=O)c2cc1OC`, the Emax in assay [1] was found to be 50.3%. Also, the EC50 in assay [2] is 100 µM.

Turning to `COc1cc2ncn(Cc3ccc(C#N)cc3)c(=O)c2cc1OC`, in assay [1], the Emax came to 85.6%. Besides, in assay [2], the EC50 was 50.1 µM.

As for `COc1ccc(COc2ccc(Cn3cnc4cc(OC)c(OC)cc4c3=O)cc2OC)cc1OC`, the Emax in assay [1] worked out at 99.7%. Moreover, in [2], the EC50 is 3.16 µM.

Take `COc1cc2ncn(Cc3ccccc3C)c(=O)c2cc1OC`: the Emax in assay [1] was 97.3%. Moreover, the EC50 in assay [2] was 31.6 µM.

On to `COc1ccc(Cn2cnc3cc(F)ccc3c2=O)cc1`, for which the Emax in assay [1] amounted to 87.7%. Moreover, the EC50 in assay [2] was 79.4 µM.

`O=c1c2ccc(Cl)cc2ncn1Cc1ccc(F)cc1`: in [1], the Emax was 101%. Further, in assay [2], the EC50 is 63.1 µM.

Take `COc1cc2ncn(Cc3ccc(OC)c(OCc4ccccc4)c3)c(=O)c2cc1OC`: the Emax in [1] was 95%. Further, the EC50 in assay [2] was 31.6 µM.

Turning to `COc1ccc(-n2cnc3cc(OC)c(OC)cc3c2=O)cc1`, the Emax in assay [1] amounted to 96.3%. In addition, the EC50 in assay [2] is 63.1 µM.

For `COc1cc2ncn(Cc3ccc(OCc4ccc(F)cc4)c(F)c3)c(=O)c2cc1OC`, the maximum response (Emax) in assay [1] was found to be 99.1%. The EC50 in assay [2] was 7.94 µM.

On to `O=c1c2ccc(F)cc2ncn1Cc1ccc(F)cc1`, for which the Emax in assay [1] came to 78.3%. Moreover, in [2], the concentration for a half-maximal effect (EC50) was 100 µM.

In the case of `COc1ccc(Cn2cnc3cc(Cl)ccc3c2=O)cc1`, the maximal effect (Emax) in assay [1] came to 97%. The EC50 in assay [2] is 50.1 µM.

For the compound `COc1cc2ncn(Cc3ccc(OCc4cccc(F)c4)c(OC)c3)c(=O)c2cc1OC`, the Emax in [1] was determined as 99.6%. Further, in assay [2], the EC50 was 1 µM.

On to `COc1cc2ncn(Cc3ccc(OCc4ccncc4)c(OC)c3)c(=O)c2cc1OC`, for which the Emax in assay [1] came out at 93.5%. The EC50 in assay [2] is 20 µM.

Turning to `COc1ccc(Cn2cnc3cc(OC)c(OC)cc3c2=O)cc1`, the maximal effect (Emax) in assay [1] stood at 100%. Besides, the EC50 in assay [2] was 25.1 µM.

As for `CCOC(=O)C1=C(C)NC(C)=C(C(=O)OC)C1c1cccc([N+](=O)[O-])c1` (stereo unspecified) [NITRENDIPINE], the Activity in assay [6] came to 51 mmHg; in assay [10], 30 mmHg. Also, the Emax in [1] came to 104%. The EC50 in [2] was 0.00398 µM.

`COc1cc2ncn(Cc3ccc(OCc4ccc(Cl)cc4Cl)c(OC)c3)c(=O)c2cc1OC`: the Emax in assay [1] amounted to 97.8%. Also, in assay [2], the EC50 is 12.6 µM.

Consider `COc1cc2ncn(Cc3ccccc3Cl)c(=O)c2cc1OC`, for which the Emax in assay [1] turned out to be 98.3%. Moreover, the EC50 in assay [2] is 39.8 µM.

With `COc1cc2ncn(Cc3cc(OC)c(OC)c(OC)c3)c(=O)c2cc1OC`, the Emax in assay [1] turned out to be 104%. Besides, in assay [2], the EC50 is 0.501 µM.
